Converted amounts (≈) assume the structure as drawn.
Columns and labels:
Assay type in all cases: functional
[1] = tested on: Fusarium solani; test: Antimicrobial activity against Fusarium solani NCIM 1330 after 48 hrs by microdilution susceptibility method; settings: NCIM 1330, 48 h
Summary of the method: (§1)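 Broth microdilution MIC with NCIM strains. Compounds and the references (chloramphenicol, antibacterial; ketoconazole, antifungal) were dissolved in DMSO at 800 and diluted two-fold from 400 down to 6.25. Wells were inoculated with the microbial suspension and incubated at 36 °C, 24 h for bacteria and 48 h for fungi. MIC was the lowest concentration with no visible growth.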

[2] = tested on: Staphylococcus aureus; test: Antimicrobial activity against Staphylococcus aureus NCIM 5021 at 100 ug/disk after 24 hrs by agar disc-diffusion method; settings: NCIM 5021, 24 h, read-out: DIZ
Summary of the method: (§2)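 Agar disc diffusion with NCIM strains. Sterile 6 mm filter-paper discs were moistened with compound in DMSO at 100 or 200 per disc and placed on agar plates pre-inoculated with each organism. Plates were incubated at 37 °C. Growth-inhibition zone diameter was read at 24 h for bacteria and 48 h for fungi.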

[3] = tested on: Klebsiella pneumoniae; test: Antimicrobial activity against Klebsiella pneumoniae NCIM 2957 at 100 ug/disk after 24 hrs by agar disc-diffusion method; settings: NCIM 2957, 24 h, read-out: DIZ; summary of the method: as §2
[4] = tested on: Aspergillus niger; test: Antimicrobial activity against Aspergillus niger NCIM 596 at 100 ug/disk after 48 hrs by agar disc-diffusion method; settings: NCIM 596, 48 h, read-out: DIZ; summary of the method: as §2
[5] = tested on: Klebsiella pneumoniae; test: Antimicrobial activity against Klebsiella pneumoniae NCIM 2957 at 200 ug/disk after 24 hrs by agar disc-diffusion method; settings: NCIM 2957, 24 h, read-out: DIZ; summary of the method: as §2
[6] = tested on: Curvularia lunata; test: Antimicrobial activity against Curvularia lunata NCIM 716 at 100 ug/disk after 48 hrs by agar disc-diffusion method; settings: NCIM 716, 48 h, read-out: DIZ; summary of the method: as §2
[7] = tested on: Staphylococcus aureus; test: Antimicrobial activity against Staphylococcus aureus NCIM 5021 after 24 hrs by microdilution susceptibility method; settings: NCIM 5021, 24 h; summary of the method: as §1
[8] = tested on: Proteus vulgaris; test: Antimicrobial activity against Proteus vulgaris NCIM 2027 at 100 ug/disk after 24 hrs by agar disc-diffusion method; settings: NCIM 2027, 24 h, read-out: DIZ
[9] = tested on: Fusarium solani; test: Antimicrobial activity against Fusarium solani NCIM 1330 at 200 ug/disk after 48 hrs by agar disc-diffusion method; settings: NCIM 1330, 48 h, read-out: DIZ; summary of the method: as §2
[10] = tested on: Staphylococcus aureus; test: Antimicrobial activity against Staphylococcus aureus NCIM 5021 at 200 ug/disk after 24 hrs by agar disc-diffusion method; settings: NCIM 5021, 24 h, read-out: DIZ; summary of the method: as §2
[11] = tested on: Klebsiella pneumoniae; test: Antimicrobial activity against Klebsiella pneumoniae NCIM 2957 after 24 hrs by microdilution susceptibility method; settings: NCIM 2957, 24 h; summary of the method: as §1
[12] = tested on: Proteus vulgaris; test: Antimicrobial activity against Proteus vulgaris NCIM 2027 after 24 hrs by microdilution susceptibility method; settings: NCIM 2027, 24 h
[13] = tested on: Bacillus subtilis; test: Antimicrobial activity against Bacillus subtilis NCIM 2063 at 200 ug/disk after 24 hrs by agar disc-diffusion method; settings: NCIM 2063, 24 h, read-out: DIZ; summary of the method: as §2
[14] = tested on: Bacillus subtilis; test: Antimicrobial activity against Bacillus subtilis NCIM 2063 after 24 hrs by microdilution susceptibility method; settings: NCIM 2063, 24 h; summary of the method: as §1
[15] = tested on: Bacillus subtilis; test: Antimicrobial activity against Bacillus subtilis NCIM 2063 at 100 ug/disk after 24 hrs by agar disc-diffusion method; settings: NCIM 2063, 24 h, read-out: DIZ; summary of the method: as §2
[16] = tested on: Proteus vulgaris; test: Antimicrobial activity against Proteus vulgaris NCIM 2027 at 200 ug/disk after 24 hrs by agar disc-diffusion method; settings: NCIM 2027, 24 h, read-out: DIZ
[17] = tested on: Aspergillus niger; test: Antimicrobial activity against Aspergillus niger NCIM 596 after 48 hrs by microdilution susceptibility method; settings: NCIM 596, 48 h; summary of the method: as §1
[18] = tested on: Curvularia lunata; test: Antimicrobial activity against Curvularia lunata NCIM 716 after 48 hrs by microdilution susceptibility method; settings: NCIM 716, 48 h; summary of the method: as §1
[19] = Antioxidant activity assessed as nitric oxide scavenging activity at 100 uM after 120 min by Griess assay
Summary of the method: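 Sodium nitroprusside (5 mM) in phosphate buffer pH 7.4 was incubated with test compound dissolved in dioxane/methanol at 25 °C for 120 min. A solvent-only control was run in parallel. Aliquots were mixed 1:1 with Griess reagent (1% sulfanilamide, 0.1% N-naphthylethylenediamine dihydrochloride, 2% o-phosphoric acid in water).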

[20] = tested on: Fusarium solani; test: Antimicrobial activity against Fusarium solani NCIM 1330 at 100 ug/disk after 48 hrs by agar disc-diffusion method; settings: NCIM 1330, 48 h, read-out: DIZ; summary of the method: as §2
[21] = tested on: Radical scavenging activity; test: Antioxidant activity assessed as DPPH free radical scavenging activity at 100 uM after 20 mins
Summary of the method: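 Compound solutions were added to DPPH in dioxane/ethanol and kept at ambient temperature for 20 min, then absorbance was read at 517 nm. Percent inhibition = (A_control − A_sample)/A_control × 100, […].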

[22] = tested on: Curvularia lunata; test: Antimicrobial activity against Curvularia lunata NCIM 716 at 200 ug/disk after 48 hrs by agar disc-diffusion method; settings: NCIM 716, 48 h, read-out: DIZ; summary of the method: as §2
[23] = tested on: Aspergillus niger; test: Antimicrobial activity against Aspergillus niger NCIM 596 at 200 ug/disk after 48 hrs by agar disc-diffusion method; settings: NCIM 596, 48 h, read-out: DIZ; summary of the method: as §2

MIC [1]	MIC [7]	MIC [11]	MIC [12]	Structure (SMILES)	zone of inhibition at 100 µg/disc [2]	zone of inhibition at 100 µg/disc [3]	zone of inhibition at 100 µg/disc [4]	zone of inhibition at 200 µg/disc [5]	zone of inhibition at 100 µg/disc [6]	zone of inhibition at 100 µg/disc [8]	zone of inhibition at 200 µg/disc [9]	zone of inhibition at 200 µg/disc [10]	zone of inhibition at 200 µg/disc [13]	zone of inhibition at 100 µg/disc [15]	zone of inhibition at 200 µg/disc [16]	Activity [19]	zone of inhibition at 100 µg/disc [20]	Activity [21]	zone of inhibition at 200 µg/disc [22]	zone of inhibition at 200 µg/disc [23]	also measured
100 µg/mL (≈ 244 µM)	50 µg/mL (≈ 122 µM)	50 µg/mL (≈ 122 µM)	100 µg/mL (≈ 244 µM)	O=S(=O)(Cc1nnc(CS(=O)(=O)c2ccccc2)s1)Nc1ccccc1	27 mm	27 mm	29 mm	29 mm	30 mm	23 mm	33 mm	30 mm	31 mm	29 mm	26 mm	22.6%	31 mm	23.8%	32 mm	30 mm	MIC [14]: 25 µg/mL (≈ 61 µM); MIC [17]: 50 µg/mL (≈ 122 µM); MIC [18]: 100 µg/mL (≈ 244 µM)
200 µg/mL (≈ 500 µM)	100 µg/mL (≈ 250 µM)	200 µg/mL (≈ 500 µM)	200 µg/mL (≈ 500 µM)	O=S(=O)(Cc1nnc(-c2ccc(Cl)cc2)s1)Nc1ccc(Cl)cc1	25 mm	19 mm	20 mm	22 mm	25 mm	18 mm	30 mm	27 mm	26 mm	23 mm	20 mm	35.7%	27 mm	34.6%	27 mm	23 mm	MIC [14]: 100 µg/mL (≈ 250 µM); MIC [17]: 200 µg/mL (≈ 500 µM); MIC [18]: 100 µg/mL (≈ 250 µM)
50 µg/mL (≈ 114 µM)	50 µg/mL (≈ 114 µM)	100 µg/mL (≈ 229 µM)	100 µg/mL (≈ 229 µM)	Cc1ccc(NS(=O)(=O)Cc2nnc(CS(=O)(=O)c3ccc(C)cc3)s2)cc1	25 mm	25 mm	22 mm	27 mm	25 mm	24 mm	35 mm	28 mm	29 mm	27 mm	26 mm	20.3%	27 mm	21.7%	33 mm	26 mm	MIC [14]: 50 µg/mL (≈ 114 µM); MIC [17]: 100 µg/mL (≈ 229 µM); MIC [18]: 100 µg/mL (≈ 229 µM)
50 µg/mL (≈ 105 µM)	25 µg/mL (≈ 52.3 µM)	50 µg/mL (≈ 105 µM)	50 µg/mL (≈ 105 µM)	O=S(=O)(Cc1nnc(CS(=O)(=O)c2ccc(Cl)cc2)s1)Nc1ccc(Cl)cc1	31 mm	28 mm	32 mm	30 mm	34 mm	25 mm	37 mm	33 mm	32 mm	28 mm	28 mm	28.2%	33 mm	29.9%	36 mm	33 mm	MIC [14]: 25 µg/mL (≈ 52.3 µM); MIC [17]: 50 µg/mL (≈ 105 µM); MIC [18]: 50 µg/mL (≈ 105 µM)
–	–	–	–	O=S(=O)(Cc1nnc(-c2ccccc2)o1)Nc1ccccc1	10 mm	7 mm	12 mm	9 mm	13 mm	6 mm	13 mm	13 mm	11 mm	9 mm	8 mm	63.5%	11 mm	62.3%	15 mm	16 mm	–
–	–	–	–	Cc1ccc(NS(=O)(=O)Cc2nnc(-c3ccc(C)cc3)o2)cc1	10 mm	7 mm	10 mm	8 mm	14 mm	7 mm	15 mm	12 mm	10 mm	9 mm	9 mm	54.3%	12 mm	58.1%	16 mm	12 mm	–

Structure (SMILES)	MIC [1]	MIC [7]	MIC [11]	MIC [12]	zone of inhibition at 100 µg/disc [2]	zone of inhibition at 100 µg/disc [3]	zone of inhibition at 100 µg/disc [4]	zone of inhibition at 200 µg/disc [5]	zone of inhibition at 100 µg/disc [6]	zone of inhibition at 100 µg/disc [8]	zone of inhibition at 200 µg/disc [9]	zone of inhibition at 200 µg/disc [10]	zone of inhibition at 200 µg/disc [13]	zone of inhibition at 100 µg/disc [15]	zone of inhibition at 200 µg/disc [16]	Activity [19]	zone of inhibition at 100 µg/disc [20]	Activity [21]	zone of inhibition at 200 µg/disc [22]	zone of inhibition at 200 µg/disc [23]	also measured
O=C(N[C@H](CO)[C@H](O)c1ccc([N+](=O)[O-])cc1)C(Cl)Cl [CHLORAMPHENICOL]	–	6.25 µg/mL (≈ 19.3 µM)	12.5 µg/mL (≈ 38.7 µM)	12.5 µg/mL (≈ 38.7 µM)	35 mm	37 mm	–	42 mm	–	42 mm	–	41 mm	44 mm	38 mm	45 mm	–	–	–	–	–	MIC [14]: 6.25 µg/mL (≈ 19.3 µM)
CC(=O)N1CCN(c2ccc(OCC3COC(Cn4ccnc4)(c4ccc(Cl)cc4Cl)O3)cc2)CC1 (stereo not given) [KETOCONAZOLE]	12.5 µg/mL (≈ 23.5 µM)	–	–	–	–	–	36 mm	–	41 mm	–	42 mm	–	–	–	–	–	38 mm	–	44 mm	39 mm	MIC [17]: 6.25 µg/mL (≈ 11.8 µM); MIC [18]: 6.25 µg/mL (≈ 11.8 µM)

From ChEMBL document CHEMBL1240473, “Synthesis and bioassay of aminosulfonyl-1,3,4-oxadiazoles and their interconversion to 1,3,4-thiadiazoles” (2010)
